Test results as given in ChEMBL document CHEMBL1123266, “Antibacterial activity of phosphono dipeptides related to alafosfalin” (J Med Chem, 1986).
In brackets after ≈: the same amount, converted by molar mass.

Assays:
[1] = test system: Serratia marcescens; assay: Concentration (IC50) to inhibit the growth of Serratia marcescens.; type: functional, organism-based
Method in brief: (§1)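 Broth dilution in a defined liquid peptide medium lacking antagonists of small peptide mimetics. Inocula were overnight cultures grown in this medium at 37 °C and diluted to about 4 × 10^6 cfu/mL. Compound was tested as a doubling dilution series, final 0.065–512 μg/mL, incubated overnight at 37 °C. Turbidity was read, and IC50 is the concentration reducing 24-h growth to 50% of control.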

[2] = test system: Klebsiella aerogenes; assay: Minimum inhibitory concentration (MIC) to control the growth of Klebsiella aerogenes strain PCM 2063; type: functional
Method in brief: (§2)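 Doubling dilutions of compound were made in a defined liquid peptide medium free of peptide-mimetic antagonists, final 0.065–512 μg/mL. The inoculum was an overnight 37 °C culture diluted to about 4 × 10^6 cfu/mL, incubated overnight at 37 °C. Non-turbid samples were subcultured (0.1 mL) onto solid peptide-medium agar and incubated overnight at 37 °C to assign MIC.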

[3] = test system: Serratia marcescens; assay: Compound was evaluated for its minimum inhibitory concentration (MIC) to control the growth of Serratia marcescens strain PCM 549.; type: functional; method in brief: as §2
[4] = test system: Escherichia coli; assay: Minimum inhibitory concentration (MIC) to control the growth of Escherichia coli strain PCM 2057; type: functional; method in brief: as §2
[5] = test system: Escherichia coli; assay: Concentration (IC50) to inhibit the growth of Escherichia coli.; type: functional, organism-based; method in brief: as §1
[6] = test system: Bacillus subtilis; assay: Concentration (IC50) to inhibit the growth of Bacillus subtilis; type: functional, organism-based; method in brief: as §1
[7] = test system: Enterococcus faecalis; assay: Concentration (IC50) to inhibit the growth of Streptococcus faecalis.; type: functional, organism-based; method in brief: as §1
[8] = test system: Klebsiella aerogenes; assay: Concentration (IC50) to inhibit the growth of Klebsiella aerogenes.; type: functional, organism-based; method in brief: as §1
[9] = test system: Enterococcus faecalis; assay: Minimum inhibitory concentration (MIC) to control the growth of Streptococcus faecalis strain PCM 896; type: functional; method in brief: as §2
[10] = test system: Bacillus subtilis; assay: Compound was evaluated for its minimum inhibitory concentration (MIC) to control the growth of Bacillus subtilis strain PCM 1949.; type: functional; method in brief: as §2
[11] = test system: Staphylococcus aureus; assay: Compound was evaluated for its minimum inhibitory concentration (MIC) to control the growth of Staphylococcus aureus strain PCM 2054.; type: functional; method in brief: as §2
[12] = test system: Staphylococcus aureus; assay: Compound was evaluated for its concentration (IC50) to inhibit the growth of Staphylococcus aureus.; type: functional, organism-based; method in brief: as §1
[13] = test system: Bacillus subtilis; assay: Minimum inhibitory concentration (MIC) to control the growth of Bacillus subtilis strain PCM 1949.; type: functional; method in brief: as §2
[14] = test system: Staphylococcus aureus; assay: Concentration (IC50) to inhibit the growth of Staphylococcus aureus.; type: functional, organism-based; method in brief: as §1
[15] = test system: Staphylococcus aureus; assay: Minimum inhibitory concentration (MIC) to control the growth of Staphylococcus aureus strain PCM 2054.; type: functional; method in brief: as §2
[16] = test system: Serratia marcescens; assay: Compound was evaluated for its concentration (IC50) to inhibit the growth of Serratia marcescens.; type: functional, organism-based; method in brief: as §1
[17] = test system: Serratia marcescens; assay: Minimum inhibitory concentration (MIC) to control the growth of Serratia marcescens strain PCM 549.; type: functional; method in brief: as §2
[18] = test system: Escherichia coli; assay: Compound was evaluated for its minimum inhibitory concentration (MIC) to control the growth of Escherichia coli strain PCM 2057.; type: functional; method in brief: as §2

Row | SMILES | IC50 [1] [mg/L] | MIC [2] [mg/L] | MIC [3] [mg/L] | MIC [4] [mg/L] | IC50 [5] [mg/L] | IC50 [6] [mg/L] | IC50 [7] [mg/L] | IC50 [8] [mg/L] | MIC [9] [mg/L] | MIC [10] [mg/L] | MIC [11] [mg/L] | IC50 [12] [mg/L] | MIC [13] [mg/L] | IC50 [14] [mg/L] | MIC [15] [mg/L] | IC50 [16] [mg/L] | MIC [17] [mg/L] | MIC [18] [mg/L]
1 | CC(N)C(=O)NC(Cc1ccccc1)P(=O)(O)O (configuration not stated) | 14 (≈ 51.4 µM) | > 512 | > 512 | > 512 | > 512 | 6.8 (≈ 25 µM) | > 512 | > 512 | > 512 | > 512 | > 512 | 333 (≈ 1220 µM) | – | – | – | – | – | –
2 | CC(C)CC(N)C(=O)NC(C1CC1)P(=O)(O)O (configuration not stated) | > 512 | > 512 | > 512 | > 512 | > 512 | > 512 | > 512 | > 512 | > 512 | – | – | – | > 512 | 83 (≈ 314 µM) | 128 (≈ 484 µM) | – | – | –
3 | CC(C)CC(N)C(=O)NC(C1CCC1)P(=O)(O)O (configuration not stated) | – | > 512 | – | > 512 | > 512 | > 512 | 230 (≈ 826 µM) | > 512 | > 512 | – | – | – | > 512 | > 512 | > 512 | > 512 | > 512 | –
4 | COc1ccc(CC(NC(=O)C(N)CC(C)C)P(=O)(O)O)cc1OC (configuration not stated) | > 512 | > 512 | – | > 512 | > 512 | > 512 | > 512 | > 512 | > 512 | – | – | – | > 512 | > 512 | > 512 | – | > 512 | –
5 | CC(N)C(=O)NC(C1CCC1)P(=O)(O)O (configuration not stated) | > 512 | > 512 | – | > 512 | > 512 | > 512 | > 512 | > 512 | > 512 | – | – | – | > 512 | > 512 | > 512 | – | > 512 | –
6 | CC(N)C(=O)NC(C(C)C)P(=O)(O)O (configuration not stated) | > 512 | > 512 | – | > 512 | > 512 | > 512 | 0.09 (≈ 0.401 µM) | > 512 | > 512 | – | – | – | > 512 | 6.8 (≈ 30.3 µM) | > 512 | – | > 512 | –
7 | CC(N)C(=O)NC(C1CCCC1)P(=O)(O)O (configuration not stated) | > 512 | > 512 | – | > 512 | > 512 | > 512 | 16 (≈ 63.9 µM) | > 512 | > 512 | – | – | – | > 512 | 512 (≈ 2050 µM) | > 512 | – | > 512 | –
8 | COc1ccc(CC(NC(=O)C(C)N)P(=O)(O)O)cc1OC (configuration not stated) | > 512 | > 512 | – | > 512 | > 512 | > 512 | > 512 | > 512 | > 512 | – | – | – | > 512 | > 512 | > 512 | – | > 512 | –
9 | CC(N)C(=O)NC(C)P(=O)(O)O (configuration not stated) | 0.6 (≈ 3.06 µM) | > 512 | – | – | 0.22 (≈ 1.12 µM) | 512 (≈ 2610 µM) | 30 (≈ 153 µM) | 64 (≈ 326 µM) | > 512 | – | – | – | > 512 | 58 (≈ 296 µM) | > 512 | – | 64 (≈ 326 µM) | 8 (≈ 40.8 µM)
10 | CC(N)C(=O)NC(C1CCCCC1)P(=O)(O)O (configuration not stated) | > 512 | > 512 | – | > 512 | > 512 | > 512 | > 512 | > 512 | > 512 | – | – | – | > 512 | 256 (≈ 969 µM) | > 512 | – | > 512 | –
11 | CC(=O)OCC(NC(=O)C(C)N)P(=O)(O)O (configuration not stated) | > 512 | > 512 | – | > 512 | > 512 | > 512 | 512 (≈ 2010 µM) | 96 (≈ 378 µM) | > 512 | – | – | – | > 512 | 0.065 (≈ 0.256 µM) | > 512 | – | > 512 | –
